2 compounds from ChEMBL document CHEMBL4373651, “Indole compounds with N-ethyl morpholine moieties as CB2 receptor agonists for anti-inflammatory management of pain: synthesis and biological evaluation” (Medchemcomm, 2019) can be followed below.

For assay [1], the target named is Cannabinoid receptor 1 (Homo sapiens, UniProt P21554). In words: Agonist activity at human CB1 receptor expressed in CHO cells coexpressing Galpha16 assessed as reduction in forsklin-induced cAMP production incubated for 30 mins by cAMP Hunter assay based […] analysis. Type of assay: cell-based. Particulars: read-out: EC50. The method, boiled down: (§1)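 CHO cells expressing human CB1 or CB2 with Gα16, seeded overnight at 37 °C. Test compounds in stimulation buffer with 1 mM IBMX, 0.25% BSA and forskolin, 30 min at 37 °C. Cells lysed, cAMP read by enzyme fragment complementation chemiluminescence kit. Triplicate per dilution. Efficacy relative to CP-55940 reference run twice per plate. EC50 from means.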
Cannabinoid receptor 1, sequence (P21554 whole entry, the tested form may be a part): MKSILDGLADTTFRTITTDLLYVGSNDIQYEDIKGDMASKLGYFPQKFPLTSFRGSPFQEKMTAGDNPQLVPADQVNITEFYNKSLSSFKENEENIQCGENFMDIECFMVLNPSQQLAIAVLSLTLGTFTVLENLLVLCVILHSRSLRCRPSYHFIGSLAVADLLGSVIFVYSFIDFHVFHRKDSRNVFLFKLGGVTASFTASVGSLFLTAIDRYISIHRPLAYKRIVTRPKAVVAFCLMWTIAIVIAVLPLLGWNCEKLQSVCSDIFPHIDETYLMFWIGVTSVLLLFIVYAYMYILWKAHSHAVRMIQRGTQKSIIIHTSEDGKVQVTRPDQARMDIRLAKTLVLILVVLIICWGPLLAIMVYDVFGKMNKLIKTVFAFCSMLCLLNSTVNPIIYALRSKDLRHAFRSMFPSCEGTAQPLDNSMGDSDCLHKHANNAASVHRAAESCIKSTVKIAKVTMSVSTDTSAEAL
On the technique in general: Changes in cAMP serve as a functional read-out for many G protein-coupled receptors.

Assay [2] addresses Cannabinoid receptor 2 (Homo sapiens, UniProt P34972). The assay can be described thus: Agonist activity at human CB2 receptor expressed in CHO cells coexpressing Galpha16 assessed as reduction in forsklin-induced cAMP production incubated for 30 mins by cAMP Hunter assay based […] analysis. It is filed as functional, cell-based. Particulars: read-out: EC50. The method, boiled down:
as §1

Assay [3] has as its system Rattus norvegicus. In words: Antiinflammatory hyperalgesic activity against complete freund's adjuvant-induced mechanical hyperalgesic Sprague-Dawley rat model assessed as increase in paw withdraw latency at 10 mg/kg, ip pretreated with CFA for 24 hrs followed by compound administration and measured at 1 hr to 9 hrs by analgesiometer analysis. Type of assay: functional, organism-based. Summed up:
(§2)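 Male Sprague-Dawley rats, 180–200 g. Baseline mechanical paw withdrawal threshold taken with analgesiometer pressure on left hind paw, cut-off 250 g, endpoint complete withdrawal. Intraplantar 50% CFA (50 µL in 0.9% saline) under isoflurane. At 24 h, pre-drug threshold, then single i.p. dose of 0.0025–10 mg kg-1, antagonist combination or vehicle (2 mL kg-1). Thresholds read 1–24 h after dosing. % reversal = (post − pre)/(baseline − pre) × 100.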

Assay [4] relates to Rattus norvegicus. The assay can be described thus: Antiinflammatory hyperalgesic activity against complete freund's adjuvant-induced mechanical hyperalgesic Sprague-Dawley rat model assessed as paw withdraw latency at 10 mg/kg, ip pretreated with CFA for 24 hrs followed by compound administration and measured at 24 hrs by analgesiometer analysis. Type of assay: functional, organism-based. The method, boiled down: as §2

Assay [5] relates to Rattus norvegicus. In words: Antiinflammatory hyperalgesic activity against complete freund's adjuvant-induced mechanical hyperalgesic Sprague-Dawley rat model assessed as decrease in IL-1 beta production in paw skin at 10 mg/kg, ip pretreated with CFA for 24 hrs followed by compound administration and measured after 1 hr by ELISA relative to control. It is filed as functional. Summed up: (§3)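 Male Sprague-Dawley rats, 180–200 g, isoflurane anaesthesia. Left hind paw given intraplantar 50% CFA (50 µL in 0.9% saline), or saline. At 24 h, single i.p. dose of drug, antagonist, combination or vehicle (2 mL kg-1). 1 h after dosing, paw skin taken and homogenised in ice-cold buffer with protease inhibitor, then centrifuged. IL-1β, IL-6 and TNF-α in supernatant by ELISA. n = 6, one-way ANOVA with Tukey test.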
For orientation: ELISA stands for enzyme-linked immunosorbent assay.

Assay [6] has as its system Rattus norvegicus. The assay can be described thus: Antiinflammatory hyperalgesic activity against complete freund's adjuvant-induced mechanical hyperalgesic Sprague-Dawley rat model assessed as decrease in IL-6 production in paw skin at 10 mg/kg, ip pretreated with CFA for 24 hrs followed by compound administration and measured after 1 hr by ELISA relative to control. It is filed as functional. Summed up: as §3

The test system of assay [7] is Rattus norvegicus. The assay can be described thus: Antiinflammatory hyperalgesic activity against complete freund's adjuvant-induced mechanical hyperalgesic Sprague-Dawley rat model assessed as decrease in TNF alpha production in paw skin at 10 mg/kg, ip pretreated with CFA for 24 hrs followed by compound administration and measured after 1 hr by ELISA relative to control. It is filed as functional. The method, boiled down: as §3

Assay [8] can be described thus: Selectivity ratio of EC50 for human CB1 receptor expressed in CHO cells coexpressing Galpha16 to EC50 for human CB2 receptor expressed in CHO cells coexpressing Galpha16. The method, boiled down: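 Ratio of EC50 values from the CB1 and CB2 cAMP assays in CHO-Gα16 cells: 30 min compound exposure at 37 °C with 1 mM IBMX and forskolin, chemiluminescent cAMP read-out, triplicates.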

Assay [9] deals with Rattus norvegicus. In words: Antiinflammatory hyperalgesic activity against complete freund's adjuvant-induced mechanical hyperalgesic Sprague-Dawley rat model assessed as increase in paw withdraw latency at 0.0025 to 10 mg/kg, ip pretreated with CFA for 24 hrs followed by compound administration and measured at 1 hr to 12 hrs by analgesiometer analysis. It is filed as functional, organism-based. Summed up: as §2

The test system of assay [10] is Rattus norvegicus. In words: Antiinflammatory hyperalgesic activity against complete freund's adjuvant-induced mechanical hyperalgesic Sprague-Dawley rat model assessed as paw withdraw latency at 0.0025 to 10 mg/kg, ip pretreated with CFA for 24 hrs followed by compound administration and measured at 24 hrs by analgesiometer analysis. It is filed as functional, organism-based. Summed up:
as §2

Assay [11] deals with Rattus norvegicus. In words: Antiinflammatory hyperalgesic activity against ip dosed complete freund's adjuvant-induced mechanical hyperalgesic Sprague-Dawley rat model assessed as increase in […] pretreated with CFA for 24 hrs followed by compound administration and measured at 1 hr by analgesiometer analysis. Type of assay: functional. The method, boiled down:
as §2

The test system of assay [12] is Rattus norvegicus. The assay can be described thus: Antiinflammatory hyperalgesic activity against complete freund's adjuvant-induced mechanical hyperalgesic Sprague-Dawley rat model assessed as increase in paw withdraw latency at 10 mg/kg, ip pretreated with CFA for 24 hrs followed by compound and 0.5 mg/kg CB1 receptor antagonist, AM281 administration by analgesiometer analysis. It is filed as functional, organism-based. Summed up: as §2

The subject of assay [13] is Rattus norvegicus. In words: Antiinflammatory hyperalgesic activity against complete freund's adjuvant-induced mechanical hyperalgesic Sprague-Dawley rat model assessed as paw withdraw latency at 10 mg/kg, ip pretreated with CFA for 24 hrs followed by compound and 1 mg/kg CB2 receptor antagonist, SR144528 administration by analgesiometer analysis. It is filed as functional, organism-based. Summed up: as §2

The test system of assay [14] is Rattus norvegicus. In words: Antiinflammatory hyperalgesic activity against complete freund's adjuvant-induced mechanical hyperalgesic Sprague-Dawley rat model assessed as decrease in IL-1 beta production in paw skin at 10 mg/kg, ip pretreated with CFA for 24 hrs followed by compound and 0.5 mg/kg CB1 receptor antagonist, AM281 administration and measured after 1 hr by ELISA. Type of assay: functional, organism-based. Summed up:
as §3

Assay [15] concerns Rattus norvegicus. In words: Antiinflammatory hyperalgesic activity against complete freund's adjuvant-induced mechanical hyperalgesic Sprague-Dawley rat model assessed as decrease in IL-6 production in paw skin at 10 mg/kg, ip pretreated with CFA for 24 hrs followed by compound and 0.5 mg/kg CB1 receptor antagonist, AM281 administration and measured after 1 hr by ELISA. It is filed as functional, organism-based. The method, boiled down: as §3

Assay [16] concerns Rattus norvegicus. In words: Antiinflammatory hyperalgesic activity against complete freund's adjuvant-induced mechanical hyperalgesic Sprague-Dawley rat model assessed as decrease in TNF-alpha production in paw skin at 10 mg/kg, ip pretreated with CFA for 24 hrs followed by compound and 0.5 mg/kg CB1 receptor antagonist, AM281 administration and measured after 1 hr by ELISA. Type of assay: functional, organism-based. The method, boiled down: as §3

For assay [17], the system named is Rattus norvegicus. In words: Antiinflammatory hyperalgesic activity against complete freund's adjuvant-induced mechanical hyperalgesic Sprague-Dawley rat model assessed as reduction in IL-1 beta production in paw skin at 10 mg/kg, ip pretreated with CFA for 24 hrs followed by compound and 1 mg/kg CB2 receptor antagonist, SR144528 administration and measured after 1 hr by ELISA. It is filed as functional, organism-based. Summed up: as §3

Assay [18] relates to Rattus norvegicus. The assay can be described thus: Antiinflammatory hyperalgesic activity against complete freund's adjuvant-induced mechanical hyperalgesic Sprague-Dawley rat model assessed as reduction in IL-6 production in paw skin at 10 mg/kg, ip pretreated with CFA for 24 hrs followed by compound and 1 mg/kg CB2 receptor antagonist, SR144528 administration and measured after 1 hr by ELISA. Type of assay: functional, organism-based. Summed up: as §3

The subject of assay [19] is Rattus norvegicus. The assay can be described thus: Antiinflammatory hyperalgesic activity against complete freund's adjuvant-induced mechanical hyperalgesic Sprague-Dawley rat model assessed as reduction in TNF-alpha production in paw skin at 10 mg/kg, ip pretreated with CFA for 24 hrs followed by compound and 1 mg/kg CB2 receptor antagonist, SR144528 administration and measured after 1 hr by ELISA. It is filed as functional, organism-based. Summed up: as §3

Assay [20] concerns Rattus norvegicus. The assay can be described thus: Antiinflammatory hyperalgesic activity against ip dosed complete freund's adjuvant-induced mechanical hyperalgesic Sprague-Dawley rat model assessed as decrease in IL-1 beta production in paw skin pretreated with CFA for 24 hrs followed by compound administration and measured after 1 hr by ELISA. It is filed as functional, organism-based. The method, boiled down: as §3

Assay [21] concerns Rattus norvegicus. In words: Antiinflammatory hyperalgesic activity against ip dosed complete freund's adjuvant-induced mechanical hyperalgesic Sprague-Dawley rat model assessed as decrease in IL-6 production in paw skin pretreated with CFA for 24 hrs followed by compound administration and measured after 1 hr by ELISA. Type of assay: functional, organism-based. The method, boiled down: as §3

The test system of assay [22] is Rattus norvegicus. The assay can be described thus: Antiinflammatory hyperalgesic activity against ip dosed complete freund's adjuvant-induced mechanical hyperalgesic Sprague-Dawley rat model assessed as decrease in TNF-alpha production in paw skin pretreated with CFA for 24 hrs followed by compound administration and measured after 1 hr by ELISA. It is filed as functional, organism-based. Summed up:
as §3

For assay [23], the system named is Rattus norvegicus. The assay can be described thus: Antiinflammatory hyperalgesic activity against complete freund's adjuvant-induced mechanical hyperalgesic Sprague-Dawley rat model assessed as reduction in IL-1 beta production in paw skin at 0.1 mg/kg, ip pretreated with CFA for 24 hrs followed by compound administration and measured after 1 hr by ELISA. Type of assay: functional, organism-based. The method, boiled down:
as §3

The subject of assay [24] is Rattus norvegicus. The assay can be described thus: Antiinflammatory hyperalgesic activity against complete freund's adjuvant-induced mechanical hyperalgesic Sprague-Dawley rat model assessed as reduction in IL-6 production in paw skin at 0.1 mg/kg, ip pretreated with CFA for 24 hrs followed by compound administration and measured after 1 hr by ELISA. Type of assay: functional, organism-based. The method, boiled down:
as §3

For assay [25], the system named is Rattus norvegicus. In words: Antiinflammatory hyperalgesic activity against complete freund's adjuvant-induced mechanical hyperalgesic Sprague-Dawley rat model assessed as reduction in TNF-alpha production in paw skin at 0.1 mg/kg, ip pretreated with CFA for 24 hrs followed by compound administration and measured after 1 hr by ELISA. It is filed as functional, organism-based. Summed up: as §3

Activity calls are given as the source filed them.

Cannabinoid receptor 2, sequence (P34972 whole entry): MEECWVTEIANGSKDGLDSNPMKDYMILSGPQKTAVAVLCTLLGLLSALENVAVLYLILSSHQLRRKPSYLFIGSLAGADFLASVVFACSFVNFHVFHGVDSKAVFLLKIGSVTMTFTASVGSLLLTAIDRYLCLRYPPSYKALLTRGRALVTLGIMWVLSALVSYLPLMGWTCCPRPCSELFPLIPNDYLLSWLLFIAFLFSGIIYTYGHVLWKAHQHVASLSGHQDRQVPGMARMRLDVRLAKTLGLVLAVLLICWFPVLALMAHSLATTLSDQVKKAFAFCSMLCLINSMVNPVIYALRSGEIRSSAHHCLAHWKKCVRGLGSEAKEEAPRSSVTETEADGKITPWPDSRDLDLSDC

For `COc1ccc2c(c1)c(CCN1CCOCC1)c(C)n2C(=O)c1cccc(Cl)c1Cl`, the results for the EC50 in assay [1] and in assay [2] were 16.1 µM and 0.0507 µM, respectively. For the same compound, the outcome in assay [3] was Active. The result in assay [4] was inactive. In addition, the figures for the “fold change (FC)” value in assay [5], in assay [6] and in assay [7] were 1.4, 2.5 and 1.6, respectively. Besides, the “Ratio EC50” value in assay [8] is recorded as greater than 1000.
Turning to `Cc1c(CCN2CCOCC2)c2cc(F)ccc2n1C(=O)c1cccc(Cl)c1Cl`, the EC50 in assay [1] turned out to be 29.2 µM; in [2], 0.0189 µM. Besides, the result in assay [9] and in assay [12] was Active. The outcome in assay [10], in assay [13], in assay [17], in [18], in assay [19] and in assay [23] was inactive. The result in assay [24] and in assay [25] was inactive. For the same compound, in assay [11], the Activity entry was “Dose-dependent effect”. For the same compound, the ED50 in assay [11] worked out at 1.1 mg/kg. Further, the “fold change (FC)” value in assay [5] is 1.3; in assay [6], 1.9; in [7], 1.1. The inhibition entry in assay [14], in [15] and in [16] was “Active” in each case. Moreover, in [8], the “Ratio EC50” value is reported as greater than 1000. In addition, the inhibition entry in [20], in assay [21] and in [22] was “Dose-dependent effect” in each case.

Usually EC50 stands for the midpoint of the concentration-response curve. As usually defined, the ED50 is the midpoint of the dose-response relation.
